Laboratory results: ChEMBL document CHEMBL2086292, “Chalcogenopyrylium compounds as modulators of the ATP-binding cassette transporters P-glycoprotein (P-gp/ABCB1) and multidrug resistance protein 1 (MRP1/ABCC1)” (J Med Chem, 2012)
Values joined by “and” are separate entries in the source; they are usually repeats but may differ in a detail not shown here. Equal entries are not always repeated. One block for each molecule: values may come before it.

How the values were obtained:
[1] = Octanol-water partition coefficient, log P of the compound in PBS at pH 7.4 after 1 hr by shake flask method; format: physicochemical
In short: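 Shake-flask method: saturated n-octanol solution shaken with an equal volume of PBS pH 7.4 for 3–5 min, then left to settle 1 h at 23 °C. Concentration in each layer measured spectrophotometrically.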

[2] = molecular target: T1, MRP1 (Multidrug resistance-associated protein 1) (Homo sapiens, UniProt P33527); assay: Inhibition of human MRP1-mediated uptake of [3H]E2-17betaG in HEK cell membrane vesicles at 10 uM by liquid scintillation counter; format: cell membranes, HEK293; conditions: HEK cell membrane vesicles with human MRP1, probe [3H]E2-17betaG
T1 sequence (P33527 whole entry): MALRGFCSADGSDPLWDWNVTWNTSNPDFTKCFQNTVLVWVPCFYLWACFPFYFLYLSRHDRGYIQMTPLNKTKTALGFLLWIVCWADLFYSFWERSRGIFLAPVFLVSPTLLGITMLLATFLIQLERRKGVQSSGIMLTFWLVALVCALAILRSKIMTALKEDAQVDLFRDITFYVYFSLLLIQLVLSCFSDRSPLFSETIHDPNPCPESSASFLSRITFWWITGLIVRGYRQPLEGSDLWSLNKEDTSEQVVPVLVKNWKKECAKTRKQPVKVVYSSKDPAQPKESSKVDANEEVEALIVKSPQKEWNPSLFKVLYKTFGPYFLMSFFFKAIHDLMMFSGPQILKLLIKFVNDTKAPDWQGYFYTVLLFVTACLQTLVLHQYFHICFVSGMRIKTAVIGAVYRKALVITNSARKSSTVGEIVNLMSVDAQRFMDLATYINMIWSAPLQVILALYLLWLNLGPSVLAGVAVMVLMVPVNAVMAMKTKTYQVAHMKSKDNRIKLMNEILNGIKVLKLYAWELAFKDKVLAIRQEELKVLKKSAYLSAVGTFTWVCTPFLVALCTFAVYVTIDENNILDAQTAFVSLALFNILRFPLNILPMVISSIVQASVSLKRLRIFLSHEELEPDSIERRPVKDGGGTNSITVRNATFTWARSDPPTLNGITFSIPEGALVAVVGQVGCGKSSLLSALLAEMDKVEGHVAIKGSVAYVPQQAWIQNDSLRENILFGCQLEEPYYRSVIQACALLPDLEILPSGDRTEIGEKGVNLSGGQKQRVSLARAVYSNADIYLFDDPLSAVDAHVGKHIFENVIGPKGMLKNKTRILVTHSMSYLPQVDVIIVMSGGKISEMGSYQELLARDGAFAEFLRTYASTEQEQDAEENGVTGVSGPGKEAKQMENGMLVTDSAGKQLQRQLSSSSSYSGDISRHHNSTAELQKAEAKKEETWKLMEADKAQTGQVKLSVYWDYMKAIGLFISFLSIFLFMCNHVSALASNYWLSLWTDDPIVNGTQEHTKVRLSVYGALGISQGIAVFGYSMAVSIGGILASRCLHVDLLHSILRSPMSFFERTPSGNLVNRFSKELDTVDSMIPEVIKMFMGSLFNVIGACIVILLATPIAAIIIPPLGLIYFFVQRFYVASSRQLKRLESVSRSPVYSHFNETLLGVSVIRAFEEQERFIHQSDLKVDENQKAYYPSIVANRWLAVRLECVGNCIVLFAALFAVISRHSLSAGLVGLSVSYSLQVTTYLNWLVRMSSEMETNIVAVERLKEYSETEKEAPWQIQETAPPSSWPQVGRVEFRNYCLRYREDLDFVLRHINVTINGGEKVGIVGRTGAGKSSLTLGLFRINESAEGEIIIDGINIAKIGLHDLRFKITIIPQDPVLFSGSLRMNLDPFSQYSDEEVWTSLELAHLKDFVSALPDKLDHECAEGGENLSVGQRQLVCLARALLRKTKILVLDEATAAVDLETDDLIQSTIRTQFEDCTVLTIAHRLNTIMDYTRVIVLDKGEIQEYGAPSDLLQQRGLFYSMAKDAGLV
In short: (§1)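 Inside-out membrane vesicles from HEK cells stably transfected with human MRP1. Vesicle protein (2 μg) incubated in Tris-sucrose buffer pH 7.4 with 400 nM [3H]E2-17βG, 4 mM ATP or AMP and 10 mM MgCl2, 3 min at 37 °C, in duplicate; DMSO ≤1% final. Stopped by ice-cold dilution and rapid filtration, then scintillation counted. ATP-dependent uptake taken as ATP minus AMP values; inhibition reported as percent.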

[3] = test system: P-glycoprotein (MDR1); assay: P-glycoprotein-mediated transport in MDCK2-MDR1 cells assessed as permeability across apical to basolateral side at 5 uM after 1 hr; conditions: dog, MDCK-MDR1
[4] = test system: MDCK-II; assay: Inhibition of P-gp expressed in MDCK2-MDR1 cells at 25 uM by calcein AM accumulation assay relative to LSN 335984; format: cell-based
In short: (§2)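 MDCKII cells transfected with wild-type human MDR1, seeded at 40000 cells/well and used on day 4. Washed in DPBS with 10 mM HEPES pH 7.4, then compound in the same buffer 30 min at 37 °C. Replaced with compound plus 0.5 μg/mL calcein AM for a further 20 min. Fluorescence read at Ex 485/Em 530 nm. Signal expressed relative to 5 μM LSN 335984, taken as complete inhibition; vehicle 0.25% DMSO. IC50 from 1:1 serial dilutions by variable-slope sigmoidal fit.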

[5] = molecular target: P-gp (ABCB1) (Homo sapiens, UniProt P08183); assay: Induction of ATPase activity of human His10-tagged P-gp expressed in BHK cells assessed as inorganic phosphate release after 30 mins relative to control; format: cell-based; conditions: human His10-tagged P-gp expressed in BHK cells, read-out: FC
Chain of P-gp (ABCB1) (P08183 whole entry): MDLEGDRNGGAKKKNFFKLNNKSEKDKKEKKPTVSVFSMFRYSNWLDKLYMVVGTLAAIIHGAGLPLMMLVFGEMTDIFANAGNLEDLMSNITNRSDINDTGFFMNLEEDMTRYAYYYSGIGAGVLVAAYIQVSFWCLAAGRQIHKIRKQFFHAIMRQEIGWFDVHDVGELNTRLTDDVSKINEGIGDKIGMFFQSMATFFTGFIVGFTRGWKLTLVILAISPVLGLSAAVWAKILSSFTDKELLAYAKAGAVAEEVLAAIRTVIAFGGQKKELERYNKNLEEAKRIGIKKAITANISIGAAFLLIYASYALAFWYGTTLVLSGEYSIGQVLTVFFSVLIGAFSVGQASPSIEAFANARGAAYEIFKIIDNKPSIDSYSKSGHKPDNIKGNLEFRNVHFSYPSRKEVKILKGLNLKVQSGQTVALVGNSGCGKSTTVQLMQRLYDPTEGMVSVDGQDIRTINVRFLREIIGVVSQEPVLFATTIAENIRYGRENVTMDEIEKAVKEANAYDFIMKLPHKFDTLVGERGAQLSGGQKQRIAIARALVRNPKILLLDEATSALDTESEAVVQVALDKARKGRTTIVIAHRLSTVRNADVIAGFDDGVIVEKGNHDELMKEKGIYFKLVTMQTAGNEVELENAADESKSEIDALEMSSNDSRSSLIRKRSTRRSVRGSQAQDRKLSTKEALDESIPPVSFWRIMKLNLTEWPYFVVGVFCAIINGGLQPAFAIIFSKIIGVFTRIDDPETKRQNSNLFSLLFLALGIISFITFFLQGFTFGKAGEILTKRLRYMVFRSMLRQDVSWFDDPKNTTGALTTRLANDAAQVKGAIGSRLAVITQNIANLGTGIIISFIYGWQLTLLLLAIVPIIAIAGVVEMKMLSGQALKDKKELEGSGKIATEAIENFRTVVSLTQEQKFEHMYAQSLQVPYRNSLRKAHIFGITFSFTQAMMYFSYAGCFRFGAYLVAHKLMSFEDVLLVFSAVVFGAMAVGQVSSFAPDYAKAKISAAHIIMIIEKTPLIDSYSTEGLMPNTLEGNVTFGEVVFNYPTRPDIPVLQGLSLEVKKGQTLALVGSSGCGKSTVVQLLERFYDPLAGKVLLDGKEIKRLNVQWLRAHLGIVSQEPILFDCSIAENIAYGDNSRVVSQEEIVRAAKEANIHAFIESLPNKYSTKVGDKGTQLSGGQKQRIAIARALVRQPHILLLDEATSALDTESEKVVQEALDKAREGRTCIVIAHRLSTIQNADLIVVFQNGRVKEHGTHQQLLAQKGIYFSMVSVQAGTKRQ
In short: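 Human P-gp with C-terminal His10 tag, stably expressed in BHK cells, purified by Ni-chelate chromatography and mixed 1:1 with 10 mg/mL sheep brain phosphatidylethanolamine in TBS (10 mM Tris/HCl pH 7.4, 150 mM NaCl), then sonicated. Compound titrated, 30 min at 37 °C. Inorganic phosphate released from ATP measured. Vmax expressed as fold over basal activity; KM is the concentration giving half-maximal stimulation.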

[6] = Normalized ratio of the compound assessed as ratio of PBA/AB in absence of LSN 335984 to ratio of PBA/AB in presence of LSN 335984 in MDCK2-MDR1 cells at 5 uM after 1 hr; format: ADME, cell-based, Canis lupus familiaris; conditions: dog, mdck-mdr1, 1 h
In short: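 MDCKII-MDR1 cells seeded at 50000 cells/cm² on Transwell filters, used on day 6. Preincubated 30 min with 4.3 mg/mL BSA in DPBSH, with or without 5 μM LSN 335984. Compound (5 μM) added to the apical or basolateral donor chamber and incubated 1 h at 37 °C with nutation. Donor and receiver samples quantified by LC-MS/MS. AB and BA permeabilities calculated. Normalized ratio is the BA/AB ratio without inhibitor divided by the ratio with inhibitor.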

[7] = test system: P-glycoprotein (MDR1); assay: P-glycoprotein-mediated transport in MDCK2-MDR1 cells assessed as permeability across basolateral to apical side at 5 uM after 1 hr; conditions: dog, MDCK-MDR1
[8] = molecular target: T1, MRP1 (Multidrug resistance-associated protein 1); assay: Inhibition of human MRP1-mediated uptake of [3H]E2-17betaG in HEK cell membrane vesicles at 1 uM by liquid scintillation counting relative to control; format: cell membranes, HEK293; conditions: HEK cell membrane vesicles with human MRP1, probe [3H]E2-17betaG; in short: as §1
[9] = Inhibition of P-gp expressed in MDCK2-MDR1 cells by calcein AM accumulation assay; format: cell-based; conditions: MDCK-II
In short: as §2, with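 “min.” for “min. Fluorescence read at Ex 485/Em 530 nm. Signal expressed relative to 5 μM LSN 335984, taken as complete inhibition; vehicle 0.25% DMSO.”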

[10] = Inhibition of P-gp mediated [3H]VIN efflux in MDCK2-MDR1 cells by scintillation counter; format: cell-based; conditions: MDCK-II
In short: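 MDCKII-MDR1 monolayers on Transwell filters, used on day 6. Rinsed in DPBSH, then preincubated 30 min at 37 °C with compound ([…]) in BSA/DPBSH. [3H]vinblastine (0.25 μCi/mL) plus compound added basolaterally and fresh compound solution added apically. Apical buffer replaced every 10 min; apical radioactivity counted by scintillation. IC50 fitted.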

[11] = molecular target: T1, MRP1 (Multidrug resistance-associated protein 1); assay: Inhibition of human MRP1 mediated uptake of [3H]E2-17betaG in HEK cell membrane vesicles at 30 uM by liquid scintillation counting relative to control; format: cell membranes, HEK293; conditions: HEK cell membrane vesicles with human MRP1, probe [3H]E2-17betaG; in short: as §1
[12] = test system: MDCK-II; assay: Inhibition of P-gp expressed in MDCK2-MDR1 cells at 5 uM by calcein AM accumulation assay relative to LSN 335984; format: cell-based; in short: as §2
[13] = molecular target: T1, MRP1 (Multidrug resistance-associated protein 1); assay: Inhibition of human MRP1 mediated uptake of [3H]E2-17betaG in HEK cell membrane vesicles at 5 uM by liquid scintillation counting relative to control; format: cell membranes, HEK293; conditions: HEK cell membrane vesicles with human MRP1, probe [3H]E2-17betaG
In short: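 Inside-out vesicles from stably transfected HEK-MRP1 cells (2 μg protein) in Tris-sucrose buffer pH 7.4 with [³H]E₂17βG 400 nM, ATP or AMP 4 mM, MgCl₂ 10 mM, 3 min at 37 °C, compound at 5 μM; DMSO ≤1%; stopped by ice-cold dilution, rapid filtration, scintillation counting; ATP-dependent uptake = ATP minus AMP; duplicate wells.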

[14] = molecular target: ATP-dependent translocase ABCB1 (Homo sapiens, UniProt P08183); assay: Inhibition of VER-stimulated human His10-tagged P-gp ATPase activity expressed in BHK cells after 15 mins; format: cell-based
Chain of ATP-dependent translocase ABCB1 (P08183 whole entry): as above

Compound: CN(C)c1ccc(-c2cc(-c3ccc(N(C)C)cc3)[te+]c(C(C)(C)C)c2)cc1
inhibition at 30 µM [11]: 96%
fold induction at 0.5 h [5]: 8.4

Compound: Nc1ccc(-c2cc(-c3ccc(N4CCOCC4)cc3)cc(-c3ccccc3)[te+]2)cc1
inhibition at 30 µM [11]: 96%
fold induction at 0.5 h [5]: 4.5

Compound: CC(C)(C)c1cc(-c2ccccc2)cc(C(C)(C)C)[te+]1
inhibition at 30 µM [11]: 34%
fold induction at 0.5 h [5]: 1.5

Compound: CC(C)(C)c1cc(-c2ccccc2)cc(C(C)(C)C)[se+]1
fold induction at 0.5 h [5]: 1.4
inhibition at 1 µM [8]: 0%

Compound: CC(C)(C)c1cc(-c2ccc(C(=O)O)s2)cc(C(C)(C)C)[se+]1
IC50 [14]: 111 µM
fold induction at 0.5 h [5]: < 1.4
inhibition at 5 µM [13]: 15%

Compound: CCN(CC)C(=O)c1ccccc1-c1cc(C(C)(C)C)[te+]c(C(C)(C)C)c1
inhibition at 30 µM [11]: 45%
fold induction at 0.5 h [5]: 6.9

Compound: CC(C)(C)c1cc(-c2ccc(C(=S)N3CCCCC3)s2)cc(C(C)(C)C)[s+]1
inhibition [12]: 3.6%
inhibition [4]: 27% and < 7%

Continued, in another order:

logD at 1 h [1]: 0.2
inhibition at 10 µM [2]: 11%
Papp A-B at 1 h, 5 µM [3]: 0.38 ×10⁻⁶ cm/s
fold induction at 0.5 h [5]: 5.5
Ratio [6]: 10
Papp B-A at 1 h, 5 µM [7]: 5.9 ×10⁻⁶ cm/s
inhibition at 1 µM [8]: 0%
Compound: CC(C)(C)c1cc(-c2ccc(C(=O)N3CCCCC3)s2)cc(C(C)(C)C)[s+]1.F[P-](F)(F)(F)(F)F
inhibition [4]: < 7%

logD at 1 h [1]: 1.6
inhibition at 10 µM [2]: 81%
Papp A-B at 1 h, 5 µM [3]: 0.11 ×10⁻⁶ cm/s
IC50 [9]: 34 µM
fold induction at 0.5 h [5]: 5.7
Ratio [6]: 8
Papp B-A at 1 h, 5 µM [7]: 1.6 ×10⁻⁶ cm/s
inhibition at 1 µM [8]: 25%
Compound: CN(C)c1ccc(-c2cc(-c3ccc(C(=S)N4CCCCC4)s3)cc(-c3ccc(N(C)C)cc3)[s+]2)cc1.[Cl-]
IC50 [10]: 6.6 µM

inhibition at 30 µM [11]: 33%
fold induction at 0.5 h [5]: 2.9
Compound: CC(C)(C)c1cc(-c2ccccc2)cc(C(C)(C)C)[s+]1
inhibition [12]: 0%
inhibition [4]: 1%

fold induction at 0.5 h [5]: 5.9
inhibition at 5 µM [13]: 70%
Compound: CCCCc1cc(-c2ccc(N(C)C)cc2)cc(-c2ccc(N(C)C)cc2)[s+]1

inhibition at 30 µM [11]: 81%
fold induction at 0.5 h [5]: 4.3
Compound: CC(C)(C)c1cc(-c2ccc(C(=S)N3CCCCC3)s2)cc(C(C)(C)C)[se+]1

inhibition at 30 µM [11]: 96%
fold induction at 0.5 h [5]: 13
Compound: CN(C)c1ccc(-c2cc(-c3ccc(C(=O)O)s3)cc(C(C)(C)C)[s+]2)cc1

inhibition at 30 µM [11]: 34%
fold induction at 0.5 h [5]: 7.9
Compound: CCN(CC)C(=O)c1ccccc1-c1cc(C(C)(C)C)[s+]c(C(C)(C)C)c1
inhibition [12]: 0%
inhibition [4]: 0%

inhibition at 30 µM [11]: 0%
Compound: Cc1cc(C(C)(C)C)[o+]c(C(C)(C)C)c1

inhibition at 30 µM [11]: 50%
fold induction at 0.5 h [5]: 6.9
Compound: CN(C)c1ccc(-c2cc(-c3ccccc3)cc(C(C)(C)C)[s+]2)cc1
